Test results published in ChEMBL document CHEMBL4177746, “Discovery of orally efficacious RORγt inverse agonists. Part 2: Design, synthesis, and biological evaluation of novel tetrahydroisoquinoline derivatives” (Bioorg Med Chem, 2018).

Assays:
[1] = Oral bioavailability in mouse at 1 mg/kg administered via cassette dose by LC-MS/MS analysis; assay type: ADME, organism-based; settings: in vivo
How it was run: (§1)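 Cassette oral dosing of mice at 1 mg/kg. Blood was sampled after dosing and centrifuged to give plasma. Plasma was deproteinized with acetonitrile containing internal standard, centrifuged, diluted with LC mobile phase and centrifuged again for analysis. Values are means of three determinations.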

[2] = (§2) AUC (0 to 8 hrs) in mouse at 1 mg/kg, po administered via cassette dose by LC-MS/MS analysis; assay type: ADME, organism-based; design: time < 8 hr, dose 1 mg/kg, route oral; settings: in vivo; how it was run: as §1
Mus musculus [3] = assay: as §2; assay type: ADME, organism-based; design: time < 8 hr, dose 1 mg/kg, route oral; settings: in vivo, 8 h; how it was run: as §1
Mus musculus [4] = assay: Drug uptake in po dosed Balb/c mouse; assay type: ADME, organism-based; settings: in vivo
How it was run: (§3)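 Male Balb/c mice, 7 weeks old, received intradermal ear injection of recombinant mouse IL-23 (500 ng/10 μL PBS) under isoflurane. Compound was suspended in 0.5% methylcellulose and given orally at 3, 10 or 30 mg/kg, 30 min before and 8 h after IL-23. Plasma concentration was measured in parallel with the PD assay, giving Cmax and […].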

[5] = Cmax in Balb/c mouse at 3 mg/kg, po; assay type: ADME, organism-based; design: dose 3 mg/kg, route oral; settings: in vivo; how it was run: as §3
Mus musculus [6] = assay: Effect on IFNgamma expression in po dosed Balb/c mouse measured after 24 hrs by qRT-PCR analysis; assay type: ADME, organism-based; settings: in vivo
[7] = AUC (0 to 24 hrs) in Balb/c mouse at 30 mg/kg, po; assay type: ADME, organism-based; design: time < 24 hr, dose 30 mg/kg, route oral; settings: in vivo
How it was run: (§4)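 Male Balb/c mice, 7 weeks old, received 3, 10 or 30 mg/kg orally as a suspension in 0.5% methylcellulose. Dosing was 30 min before and 8 h after intradermal ear injection of recombinant mouse IL-23 (500 ng in 10 μL PBS). Plasma drug levels were measured alongside this PD study, and AUC was taken over 0–24 h.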

[8] = AUC (0 to 24 hrs) in Balb/c mouse at 3 mg/kg, po; assay type: ADME, organism-based; design: dose 3 mg/kg, time < 24 hr, route oral; settings: in vivo; how it was run: as §4
Mus musculus [9] = organism: Mus musculus; assay: animal or person; settings: Balb/c, po
[10] = Cmax in Balb/c mouse at 10 mg/kg, po; assay type: ADME, organism-based; design: dose 10 mg/kg, route oral; settings: in vivo; how it was run: as §3
[11] = AUC (0 to 24 hrs) in Balb/c mouse at 10 mg/kg, po; assay type: ADME, organism-based; design: time < 24 hr, dose 10 mg/kg, route oral; settings: in vivo; how it was run: as §4
[12] = Cmax in Balb/c mouse at 30 mg/kg, po; assay type: ADME, organism-based; design: dose 30 mg/kg, route oral; settings: in vivo; how it was run: as §3

Row | Compound | bioavailability [1] [%] | AUC(0-t) at 8 h [2] [ng·h/mL] | also measured
1 | COc1ccc2c(c1)CCN(C(=O)CC1SC(=O)NC1=O)[C@H]2C(=O)Nc1cc(F)c([Si](C)(C)C)c(F)c1 (stereo not given in full) | 13 | 120 | –
2 | COc1ccc([C@H](C(=O)Nc2cc(F)c([Si](C)(C)C)c(F)c2)N(C)C(=O)CCC(=O)O)cc1 | 8.5 | 162 | –
3 | COc1ccc2c(c1)CCN(C(=O)CCCCC(=O)O)[C@H]2C(=O)Nc1cc(F)c([Si](C)(C)C)c(F)c1 | 84 | 1030 | –
4 | COc1ccc2c(c1)CCN(C(=O)/C=C/C(=O)O)[C@H]2C(=O)Nc1cc(F)c([Si](C)(C)C)c(F)c1 | 51 | 619 | –
5 | COc1ccc([C@H](C(=O)Nc2cc(F)c([Si](C)(C)C)c(F)c2)N(C)C(=O)c2cc(O)no2)cc1 | 18 | – | AUC (Mus musculus [3]): 374 ng·h/mL
6 | COc1ccc2c(c1)CCN(C(=O)CCC(=O)O)[C@H]2C(=O)Nc1cc(F)c([Si](C)(C)C)c(F)c1 | 51 | 2500 | –
7 | COc1ccc2c(c1)CCN(C(=O)CCCC(=O)O)[C@H]2C(=O)Nc1cc(F)c([Si](C)(C)C)c(F)c1 | 94 | 6890 | Drug uptake (Mus musculus [4]): Dose-dependent effect; Cmax [5]: 1630 ng/mL; Activity (Mus musculus [6]): Non-Toxic; AUC(0-t) at 24 h [7]: 159 µg·h/mL; AUC(0-t) at 24 h [8]: 10700 ng·h/mL; ED50 (Mus musculus [9]): 2.8 mg/kg; Cmax [10]: 7720 ng/mL; AUC(0-t) at 24 h [11]: 48000 ng·h/mL; Cmax [12]: 19000 ng/mL
8 | COc1ccc2c(c1)CCN(C(=O)CCCC(N)=O)[C@H]2C(=O)Nc1cc(F)c([Si](C)(C)C)c(F)c1 | 14 | 92 | –

Further lines, with some results ahead:

Row | bioavailability [1] [%] | AUC(0-t) at 8 h [2] [ng·h/mL] | Compound | also measured
9 | 34 | 159 | COc1ccc2c(c1)CCN(C(=O)CC(C)(O)CC(=O)O)[C@H]2C(=O)Nc1cc(F)c([Si](C)(C)C)c(F)c1 (stereo not given in full) | –
10 | 9 | 29.5 | COc1ccc2c(c1)OCCN(C(=O)c1cc(O)no1)[C@H]2C(=O)Nc1cc(F)c([Si](C)(C)C)c(F)c1 | –
11 | 65 | 2500 | COc1ccc2c(c1)CCN(C(=O)CC(C)CC(=O)O)[C@H]2C(=O)Nc1cc(F)c([Si](C)(C)C)c(F)c1 (stereo not given in full) | –
12 | 40 | 2270 | COc1ccc2c(c1)CCN(C(=O)CC(C)(C)CC(=O)O)[C@H]2C(=O)Nc1cc(F)c([Si](C)(C)C)c(F)c1 | –
13 | 11 | 200 | COc1ccc2c(c1)CCN(C(=O)c1cc(O)no1)[C@H]2C(=O)Nc1cc(F)c([Si](C)(C)C)c(F)c1 | –
